Laboratory results as given in ChEMBL document CHEMBL4513216, “Probing the Open Global Health Chemical Diversity Library for Multistage-Active Starting Points for Next-Generation Antimalarials” (ACS Infect Dis, 2020).

Assay: Toxicity liver stage against HepG2, at 10uM
Type: cell-based
Parameters: test concentration 10 uM, cell line HepG2-A16-CD81EGFP
Settings: human, HepG2-A16-CD81EGFP cells; read-out: INHIBITION
In short: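 Uninfected HepG2-A16-CD81EGFP cells, 3 × 10^3 per well, 1536-well, plated on prespotted compound at 10 μM final, parasite-free screening media added to match infected plates; puromycin 10 μM positive, DMSO 0.5% negative; run in parallel with 48 h PbLuc assay at 37 °C, 5% CO2; viability by CellTiter-Glo luminescence, normalized to controls.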

Structure (SMILES)	cytotoxicity at 10 µM [%]
COCCN(CC1CCCO1)C(=O)CCNC(=O)c1ccccc1F (stereo unspecified)	-41.7
Cn1ncc2c(N3CCN(CCC(N)=O)CC3)nc(C3CCCC3)nc21	-2.45
CCC(=O)c1ccc(OCC(=O)NC(C)Cc2cc(C)n[nH]2)cc1 (stereo unspecified)	-39.7
Cn1ncc(N2CCN(Cc3ccc(S(C)(=O)=O)cc3)CC2)cc1=O	-1.44
Cc1ccc(C(=O)O)cc1CNC(=O)CN1CC[C@](C)(O)C(C)(C)C1	-4.18
Cc1ccc(CCNc2ncc(C)c(-c3ccnn3C)n2)s1	9.68
COCc1nc(CN2C(=O)OC[C@@H]2C(C)C)no1	-12.4
COC(=O)N1CCN(C(=O)c2ccc(C)c(N3CCNC3=O)c2)CC1	3.76
CC(c1cccnc1)N(C)Cc1cc2cc3c(cc2[nH]c1=O)OCO3 (stereo unspecified)	9.27
CC(C)CC(O)C1CCN(C(=O)c2ccc(C(C)C)[nH]c2=O)CC1 (stereo unspecified)	3.25
Cc1ccsc1CN1CC2(CCN(C(=O)C3CC3)CC2)CC1C(=O)O (stereo unspecified)	3.24
COc1ccc(OC)c(C2CCN(C3CCN(C(C)=O)CC3)C2)c1 (stereo unspecified)	-3.2
Cc1ccc(N2CCC(CCN3CCCC3=O)CC2)nn1	6.35
CNC(=O)c1noc(CN2CC[C@](C)(O)[C@H](C)C2)n1	-37.5
Cc1[nH]nc(CCC(=O)N2CCc3ncnc(NCCO)c3CC2)c1C	-0.781
COc1ccc2cc(C(=O)N3CC[C@H](CO)[C@H](O)C3)n(C)c2c1	-7.03
O=C1CCC(CCC(=O)N2CCCC2c2nccs2)=NN1 (stereo unspecified)	4.06
COc1cccc(C)c1C(=O)N1CCc2ncnc(NCCO)c2CC1	5.69
NCCCn1nc(C(F)(F)F)c2c1CCC2	-8.3

Structure (SMILES)	cytotoxicity at 10 µM [%]
COc1ccc(CNC(C)Cn2cccn2)cc1OC (stereo unspecified)	-0.966
CCc1csc(C2CCCN(C(=O)c3cc(C4CC4)[nH]n3)C2)n1 (stereo unspecified)	-1.22
CCc1nnc(CN(C)C2CCCN(Cc3noc(C4CC4)n3)C2)o1 (stereo unspecified)	2.27
O=C(c1csc(-c2cnccn2)n1)N1CCCC1Cn1cccn1 (stereo unspecified)	-7.35
CCOc1ccc(C(=O)N(Cc2cnn(C)c2)C(C)C)cc1OCC	-8.4
CC(C)N1CCN(C(=O)Nc2cnc3c(cnn3C(C)C)c2)CC1	6.23
CC(C(=O)N1CCOCC1)N1CCN(Cc2nccn2C)CC1 (stereo unspecified)	-1.71
O=C(c1cc(C2CC2)on1)N1CCCC(n2cccn2)C1 (stereo unspecified)	-4.04
O=C(c1cccc2ncccc12)N1CCCC(n2ccnc2)C1 (stereo unspecified)	-11.6
O=C(Cn1nc(-c2ccc(F)cc2)oc1=O)NCCc1ccccc1	-13.5
COc1ccc(CNCc2c(C(C)C)nn(C)c2OC)cn1	-10.9
Cc1cc(C2CCCN2Cc2nc3c(cnn3C)c(=O)[nH]2)on1 (stereo unspecified)	-10.7
Cc1nn(C)c(C)c1CCC(=O)N1CCCC(n2cncn2)C1 (stereo unspecified)	-1.4
Cc1ccc(-c2nc(CCNC(=O)NCC(C)(C)C(N)=O)co2)cc1	-10.1
Cc1nn(C)c(N(C)C)c1CNCc1ccccc1Cn1ccnc1	-15.3
Cc1ccccc1OCCN1CCn2c(C)nnc2C1	-2.78
CCOc1cccc2c1OCC(C(=O)NS(=O)(=O)c1cccs1)=C2	-2.97
COCCN(CCOC)Cc1nc2c(cnn2C)c(=O)[nH]1	-9.73
Cc1noc2ncc(C(=O)N3CCCC(n4cccn4)C3)cc12 (stereo unspecified)	-1.39

Structure (SMILES)	cytotoxicity at 10 µM [%]
Cc1cnn(CC2CN(CC(=O)Nc3nnc(C)s3)CCO2)c1 (stereo unspecified)	-0.472
COc1c(CNC(c2ccc(F)cc2)c2nccn2C)c(C)nn1C (stereo unspecified)	-12.7
CNS(=O)(=O)Cc1ccc(CNC(=O)Nc2cn[nH]c2)cc1	-0.935
CC(Cn1cccn1)NC(=O)N(C)Cc1ccc(Cl)s1 (stereo unspecified)	-11.9
C1CC(NCc2nc(C3CC3)no2)CN(Cc2noc(C3CC3)n2)C1 (stereo unspecified)	-8.65
Cc1cc(C)n(CC2CCCN2CC(=O)N(C)Cc2cnn(C)c2)n1 (stereo unspecified)	-5.85
c1cnnc(N2CCCC(NCc3cn4ccccc4n3)C2)c1 (stereo unspecified)	-5.87
O=C(c1ccn(-c2cccc(F)c2)n1)N1CCCC(n2cccn2)C1 (stereo unspecified)	-5.25
Cc1nn(C)c(N2CCOCC2)c1CNCc1ccc(Cl)s1	4.09
CC1CN(C(=O)CN(Cc2ccccc2Br)C2CC2)CCO1 (stereo unspecified)	2.38
CCn1nc(C)c(-c2cncn2CCN(C)C2CCCC2)c1C	4.83
CCN1CCc2cc(-c3cncn3CCNC3CCS(=O)(=O)C3)ccc21 (stereo unspecified)	-1.59
c1cc2c(cc1C1(CNC3=NCCN3)CCCC1)OCCO2	11
O=C(NCc1cccs1)[C@@H]1CC[C@@H]2[C@@H](CCN2C2CCOCC2)O1	0.37
c1cc(CN2CC[C@@H]3CN(c4cnccn4)C[C@@H]3C2)ccn1	-119
Cn1cc(N2CC3(CCN(Cc4ccoc4)CC3)OCC2=O)cn1	-1.66
O=C(NCc1cccnc1)c1nc2c(s1)CCCN2C(=O)C1CC1	-93
Cc1nc(CN2CCc3ncnc(-c4ccncc4)c3CC2)cs1	-70
